This is an account of results in the array DNA melting data of Ke et al. (doi:10.1101/2024.01.08.574731).

Series [1] is described as follows: folding enthalpy; higher = less favourable; fluorescence melt of hairpins on a sequencing array, two-state fit. The note with it: sodium 0.088 M. In outline:
(§1)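 Two-state fits, bootstrapped, provided melting temperature and folding enthalpy from Cy3 fluorescence normalised to pre-quench Cy3 and to control constructs. Library hairpins with annealed Cy3 and quencher oligos were imaged on a sequenced MiSeq flow cell in 50 mM Na-HEPES pH 8.0, 25 mM NaCl, at 2.5 °C intervals up to 60 °C. Four replicates were combined with inverse-variance weighting. A 9.35 °C upward shift was applied to fitted temperatures to match UV melts.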

Series [2] can be described thus: melting temperature; fluorescence melt of hairpins on a sequencing array, two-state fit, raised by 9.35 °C to match UV melts. The note with it: sodium 0.088 M. In outline: as §1

In the case of GTGACCGAAAGGTAACAC ((((((....)))..))), the folding enthalpy in series [1] is -16.9 kcal/mol. The Tm in series [2] was 47.1 °C.
On the same counts, the results for GGAGTCCGAAAGGAATCC (((.(((....))).))) are -41.5 kcal/mol and 56.4 °C.
In the case of GTCGCCGAAAGGCAGGAC ((((((....)))..))), the folding enthalpy in series [1] was -13.1 kcal/mol. Besides, the Tm in series [2] was determined as 50.4 °C.
As to GATCGTATGCACGATC ((((((....)))))), the folding enthalpy in series [1] was -26.1 kcal/mol. Further, the Tm in series [2] was determined as 54.5 °C.
For GATCTATGATAGATC ((((((...)))))) the same measures were -25.2 kcal/mol and 37.3 °C.
Regarding GATCTCAGTGGAGATC ((((((....)))))), the folding enthalpy in series [1] is -40.9 kcal/mol. Besides, the Tm in series [2] turned out to be 52.6 °C.
On the same counts, the results for GCAATGCGAAAGCAACGC ((..(((....)))..)) are -14.4 kcal/mol and 40.2 °C.
On the same counts, the results for GAGTCCGAAAGGATTCTC ((((((....)))..))) are -24.4 kcal/mol and 50.6 °C.
For GCGGTTCCCGC ((((...)))) the same measures were -22.1 kcal/mol and 67.5 °C.
On to GTCCCAGGAAACTGGGAC (((((((....))))))), for which the folding enthalpy in series [1] was -35.7 kcal/mol. The Tm in series [2] amounted to 68.8 °C.
On to GGAGACGAAAGTCCGTCC ((((((....)))..))), for which the folding enthalpy in series [1] was -12.4 kcal/mol. In series [2], the Tm worked out at 32.5 °C.
On to GACGAGAAATCGTC (((((....))))), for which, in series [1], the folding enthalpy was -28.1 kcal/mol. The Tm in series [2] amounted to 51.2 °C.
On the same counts, the results for GACGACGAAAGTCGGGTC ((((((....)))..))) are -12.8 kcal/mol and 64.1 °C.
For GGAGCCGAAAGGCGCTCC ((((((....)))..))), in series [1], the folding enthalpy was -9.71 kcal/mol. The Tm in series [2] worked out at 47.9 °C.
On the same counts, the results for GATCCCGCGTGGGATC ((((((....)))))) are -38.4 kcal/mol and 59.9 °C.
On the same counts, the results for GGGACTGCGAAAGCACCC (((..(((....)))))) are -9.02 kcal/mol and 37.3 °C.
Consider GAAACCGGAAACGGTTCC (.(((((....))))).), for which the folding enthalpy in series [1] is -13.4 kcal/mol. The Tm in series [2] was 41.4 °C.
On the same counts, the results for GAACCCGAAAGGGGTTTC ((((((....)))..))) are -11.6 kcal/mol and 46.9 °C.
On the same counts, the results for GAACCCGGAAACAGGTTC (((((.(....).))))) are -25.9 kcal/mol and 40 °C.
On the same counts, the results for GCGCCGCGAAAGCAGGGC ((.(.((....)).).)) are -13.1 kcal/mol and 57.4 °C.
As for GTCACTGGAAACAGTGGC (.(((((....))))).), the folding enthalpy in series [1] was -40.8 kcal/mol. The Tm in series [2] turned out to be 53.7 °C.
On the same counts, the results for AACAAGAAATTGTT (((((....))))) are -7.18 kcal/mol and 23.3 °C.
For GGATAAGGAAACTTATTC (.(((((....))))).) the same measures were -21.2 kcal/mol and 30.4 °C.
Take GCATGCGGAAACGCACGC ((.((((....)))).)): the folding enthalpy in series [1] was -25.7 kcal/mol. In series [2], the Tm is 52.1 °C.
On the same counts, the results for CGAACGGAAACGTATCG ((((((....))).))) are -19.2 kcal/mol and 36.1 °C.
For GCAGCTGGAAACAGCTAC (.(((((....))))).) the same measures were -14 kcal/mol and 42.1 °C.
On the same counts, the results for GGTAGCCGAAAGGCCACC (((.(((....))).))) are -19.5 kcal/mol and 52.2 °C.
Regarding GGGACGCGAAAGCGCCC (((.(((....)))))), the folding enthalpy in series [1] was -15.4 kcal/mol. In addition, in series [2], the Tm came to 64.7 °C.
For GCTTACGAAAGTATAGC ((((((....))).))) the same measures were -23.4 kcal/mol and 44.6 °C.
On the same counts, the results for GATTTAGGAAACTAGATC (((.(((....))).))) are -27.5 kcal/mol and 28.3 °C.
For GATCAGCGACTGATC ((((((...)))))) the same measures were -33.1 kcal/mol and 46.8 °C.
With GTTGGCCGAAAGGCAAC (((.(((....)))))), in series [1], the folding enthalpy was -16.8 kcal/mol. In addition, in series [2], the Tm stood at 53.9 °C.
For the sequence GCTGTGGAAACACAGC ((((((....)))))), in series [1], the folding enthalpy is -37.4 kcal/mol. Also, the Tm in series [2] stood at 68.7 °C.
For GATCGTTTACACGATC ((((((....)))))) the same measures were -45.4 kcal/mol and 53.8 °C.
Regarding GCGATGCGAAAGCTTGGC ((.(.((....)).).)), the folding enthalpy in series [1] is -15.1 kcal/mol. Further, the Tm in series [2] was found to be 43.8 °C.
On the same counts, the results for GATCGTCTTACGATC ((((((...)))))) are -34.8 kcal/mol and 57.1 °C.
In the case of GCATAGCGAAAGCTTGC (((.(((....)))))), the folding enthalpy in series [1] was -22.5 kcal/mol. The Tm in series [2] was 54.3 °C.
